In ChEMBL document CHEMBL1121898, “Potential antiestrogens. Synthesis and evaluation of mammary tumor inhibiting activity of 1,2-dialkyl-1,2-bis(3'-hydroxyphenyl)ethanes” (1981):
One block for each molecule: values may come before it.

Experiments:
[1] = test system: Estrogen receptor (Bos taurus); assay: Displacement of [3H]estradiol from calf estrogen receptor
[2] = molecular target: T1, Estrogen receptor (Mus musculus) (UniProt O08537+P19785); assay: Estrogenic activity in uterotrophic test in mice at 900 ug; assay type: functional
T1 sequence (O08537 whole entry, looked up): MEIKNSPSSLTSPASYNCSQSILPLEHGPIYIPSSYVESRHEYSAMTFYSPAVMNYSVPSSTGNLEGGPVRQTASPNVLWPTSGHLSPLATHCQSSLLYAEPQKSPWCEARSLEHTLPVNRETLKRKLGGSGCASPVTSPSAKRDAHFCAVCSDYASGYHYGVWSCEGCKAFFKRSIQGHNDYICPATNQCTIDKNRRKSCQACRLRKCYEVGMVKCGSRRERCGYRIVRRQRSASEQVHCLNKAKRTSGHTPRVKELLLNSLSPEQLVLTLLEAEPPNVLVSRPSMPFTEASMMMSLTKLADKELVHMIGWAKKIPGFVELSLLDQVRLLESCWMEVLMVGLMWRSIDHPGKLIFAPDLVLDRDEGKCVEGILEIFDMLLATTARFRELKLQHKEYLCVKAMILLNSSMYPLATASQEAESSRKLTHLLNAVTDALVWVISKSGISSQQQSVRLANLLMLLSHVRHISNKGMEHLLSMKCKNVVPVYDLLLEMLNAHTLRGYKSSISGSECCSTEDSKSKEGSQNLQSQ
T1 sequence (P19785 whole entry, looked up): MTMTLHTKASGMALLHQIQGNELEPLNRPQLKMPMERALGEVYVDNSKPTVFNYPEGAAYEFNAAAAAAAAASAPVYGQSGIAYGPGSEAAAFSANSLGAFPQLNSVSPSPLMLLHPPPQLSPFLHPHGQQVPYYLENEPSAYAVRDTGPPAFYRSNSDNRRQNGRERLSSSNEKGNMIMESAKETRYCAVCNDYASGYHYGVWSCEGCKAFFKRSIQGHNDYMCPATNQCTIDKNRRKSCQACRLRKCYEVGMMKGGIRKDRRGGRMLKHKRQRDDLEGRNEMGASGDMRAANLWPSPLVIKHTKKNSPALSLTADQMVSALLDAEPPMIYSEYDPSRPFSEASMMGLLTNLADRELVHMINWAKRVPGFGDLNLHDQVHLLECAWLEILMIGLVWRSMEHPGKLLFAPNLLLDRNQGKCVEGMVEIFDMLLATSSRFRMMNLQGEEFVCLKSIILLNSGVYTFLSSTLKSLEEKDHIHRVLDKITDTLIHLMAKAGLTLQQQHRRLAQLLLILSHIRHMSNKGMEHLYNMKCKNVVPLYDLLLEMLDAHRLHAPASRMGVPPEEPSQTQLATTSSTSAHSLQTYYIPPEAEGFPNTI
How it was run: (§1)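 Immature (20-day-old) female NMRI mice, 14.5 ± 1.2 g, randomized into groups of 10. Given the test compound sc daily for 3 days in 0.1 mL olive oil. Uteri removed 24 h after the last injection; uterine weight taken as the read-out, means ± SD. Dose in μg.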

[3] = molecular target: T1, Estrogen receptor (Mus musculus); assay: Inhibitory activity in mouse uterine weight test at 1000 ug; assay type: functional
How it was run: (§2)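 Antiuterotrophic (Dorfman) assay in immature 20-day-old female NMRI mice, groups of 10. Uterine growth was stimulated with estrone (0.1 μg) and the test compound was given alongside it, sc daily for 3 days in 0.1 mL olive oil. Uteri were taken 24 h after the last dose. Uterine weight is reported as means ± SD and inhibition as % of the estrone-stimulated response.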

Rattus norvegicus [4] = organism: Rattus norvegicus; assay: Percent unchanged tumor size of DMBA-induced hormone-dependent mammary carcinoma tumors in ovarectiemised rats; assay type: functional
How it was run: (§3)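 DMBA-induced, hormone-dependent mammary adenocarcinoma in SD rats, with ovariectomy as the treatment. Rats bearing at least one tumor >140 mm² were placed in groups of ten. Tumors were counted at the start and as new tumors. Responses were scored as complete remission, partial remission (≥50% size reduction), no change or progression, with % change in tumor area and body weight.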

[5] = molecular target: T1, Estrogen receptor (Mus musculus); assay: Estrogenic activity in uterotrophic test in mice at 100 ug; assay type: functional
How it was run: (§4)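 Uterine growth stimulation in immature female NMRI mice, 20 days old (14.5 ± 1.2 g), 10 per group. Test compound in 0.1 mL olive oil was given sc daily for 3 days. Uteri were excised 24 h after the final injection and weighed. Effect is reported as mean ± SD.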

[6] = molecular target: T1, Estrogen receptor (Mus musculus); assay: Antiestrogenic activity in uterotrophic test in mice at 3.3 ug; assay type: functional
How it was run: (§5)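 Immature female NMRI mice, 20 days old (14.5 ± 1.2 g), randomly grouped 10 per group. Each received a daily sc injection for 3 days of 0.1 mL olive oil solution containing test compound, together with estrone to stimulate uterine growth. Uteri were removed 24 h after the last injection and weighed. Results are reported as % inhibition of the estrone-stimulated uterine weight gain, mean ± SD.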

[7] = molecular target: T1, Estrogen receptor (Mus musculus); assay: Estrogenic activity in uterotrophic test in mice at 30 ug; assay type: functional
How it was run: as §4

Rattus norvegicus [8] = organism: Rattus norvegicus; assay: Number of DMBA-induced hormone-dependent mammary carcinoma tumors in ovariectomised rats; assay type: functional
How it was run: as §3

Rattus norvegicus [9] = organism: Rattus norvegicus; assay: Percent change in DMBA-induced hormone-dependent mammary carcinoma tumor area in ovariectomised rats after 28 days; assay type: functional
How it was run: as §3

Rattus norvegicus [10] = organism: Rattus norvegicus; assay: Percent unchanged tumor size of DMBA-induced hormone-dependent mammary carcinoma tumors in rats at 34 mg; assay type: functional
Rattus norvegicus [11] = organism: Rattus norvegicus; assay: Partial remission of DMBA-induced hormone-dependent mammary carcinoma tumors in rats at 8.5 mg; assay type: functional
How it was run: (§6)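 DMBA-induced, hormone-dependent mammary adenocarcinoma in SD rats. Rats bearing at least one tumor >140 mm² were placed in groups of ten. Compound was given sc as a single dose (mg/kg) daily Monday–Thursday and a double dose on Friday. Tumors were counted at the start and as new tumors; responses were scored as complete remission (not palpable), partial remission (≥50% reduction), no change or progression. Tumor area and body weight were recorded as % change.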

Rattus norvegicus [12] = organism: Rattus norvegicus; assay: Complete remission of DMBA-induced hormone-dependent mammary carcinoma tumors in rats at 8.5 mg; assay type: functional
How it was run: (§7)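 Female SD rats bearing DMBA-induced, hormone-dependent mammary adenocarcinoma, with at least one tumor >140 mm², were grouped in tens. Dosing was sc per kg body weight: a single dose daily Monday–Thursday and a double dose Friday. Ovariectomy served as the comparison arm. Complete remission was defined as a tumor no longer palpable. Body weight and tumor area changes were also recorded.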

Rattus norvegicus [13] = organism: Rattus norvegicus; assay: Progression of DMBA-induced hormone-dependent mammary carcinoma tumors in rats at 8.5 mg; assay type: functional
[14] = molecular target: T1, Estrogen receptor (Mus musculus); assay: Estrogenic activity in uterotrophic test in mice at 2700 ug; assay type: functional
How it was run: as §4

Rattus norvegicus [15] = organism: Rattus norvegicus; assay: Final number of DMBA-induced hormone-dependent mammary carcinoma tumors in rats at 34 mg; assay type: functional
How it was run: (§8)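 Sprague-Dawley rats carrying DMBA-induced, hormone-dependent mammary adenocarcinoma, at least one tumor >140 mm², were placed in groups of ten. Compounds were given sc, with doses in mg/kg: a single daily dose Monday to Thursday and a double dose on Friday. Ovariectomy served as a comparator group. New tumors arising during the test were counted.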

Rattus norvegicus [16] = organism: Rattus norvegicus; assay: Partial remission of DMBA-induced hormone-dependent mammary carcinoma tumors in rats at 34 mg; assay type: functional
How it was run: as §6

Rattus norvegicus [17] = organism: Rattus norvegicus; assay: Initial tumor number of DMBA-induced hormone-dependent mammary carcinoma in rats at 8.5 mg; assay type: functional
How it was run: as §6

[18] = molecular target: T1, Estrogen receptor (Mus musculus); assay: Antiestrogenic activity in uterotrophic test in mice at 100 ug; assay type: functional
How it was run: as §5

[19] = molecular target: T1, Estrogen receptor (Mus musculus); assay: Antiestrogenic activity in uterotrophic test in mice at 0 ug; assay type: functional
How it was run: as §5

Rattus norvegicus [20] = organism: Rattus norvegicus; assay: Percent change in DMBA-induced hormone-dependent mammary carcinoma tumor area at 34 mg after 28 days; assay type: functional
How it was run: as §6

Rattus norvegicus [21] = organism: Rattus norvegicus; assay: Partial remission of DMBA-induced hormone-dependent mammary carcinoma tumors in rats at 17 mg; assay type: functional
How it was run: as §6

Rattus norvegicus [22] = organism: Rattus norvegicus; assay: Initial tumor number of DMBA-induced hormone-dependent mammary carcinoma in rats at 17 mg; assay type: functional
How it was run: as §6

Rattus norvegicus [23] = organism: Rattus norvegicus; assay: Final number of DMBA-induced hormone-dependent mammary carcinoma tumors in rats at 8.5 mg; assay type: functional
How it was run: as §8

Rattus norvegicus [24] = organism: Rattus norvegicus; assay: Initial tumor number of DMBA-induced hormone-dependent mammary carcinoma in rats at 34 mg; assay type: functional
How it was run: as §6

[25] = molecular target: T1, Estrogen receptor (Mus musculus); assay: Estrogenic activity in uterotrophic test in mice at 300 ug; assay type: functional
How it was run: as §1

[26] = molecular target: T1, Estrogen receptor (Mus musculus); assay: Estrogenic activity in uterotrophic test in mice at 0 ug; assay type: functional
How it was run: as §4

Rattus norvegicus [27] = organism: Rattus norvegicus; assay: Percent unchanged tumor size of DMBA-induced hormone-dependent mammary carcinoma tumors in rats at 8.5 mg; assay type: functional
Rattus norvegicus [28] = organism: Rattus norvegicus; assay: Progression of DMBA-induced hormone-dependent mammary carcinoma tumors in rats at 17 mg; assay type: functional
Rattus norvegicus [29] = organism: Rattus norvegicus; assay: Percent change in body weight DMBA-induced hormone-dependent mammary carcinoma tumors in rats at 8.5 mg for 7 days; assay type: functional
Rattus norvegicus [30] = organism: Rattus norvegicus; assay: Percent change in body weight DMBA-induced hormone-dependent mammary carcinoma tumors in rats at 17 mg for 7 days; assay type: functional
How it was run: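 DMBA-induced, hormone-dependent mammary adenocarcinoma in SD rats; animals carrying at least one tumor over 140 mm² put in groups of ten. Compound given sc, dose per kg body weight per day: single dose Monday to Thursday, double dose Friday. Body weight read out as % change, alongside tumor counts, remission categories and % change in tumor area.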

Rattus norvegicus [31] = organism: Rattus norvegicus; assay: Complete remission of DMBA-induced hormone-dependent mammary carcinoma tumors in ovariectomised rats; assay type: functional
How it was run: as §7

Rattus norvegicus [32] = organism: Rattus norvegicus; assay: Percent change in body weight DMBA-induced hormone-dependent mammary carcinoma tumors in rats at 34 mg for 7 days; assay type: functional
Rattus norvegicus [33] = organism: Rattus norvegicus; assay: Partial remission of DMBA-induced hormone-dependent mammary carcinoma tumors in ovariectomised rats; assay type: functional
How it was run: as §3

Rattus norvegicus [34] = organism: Rattus norvegicus; assay: Complete remission of DMBA-induced hormone-dependent mammary carcinoma tumors in rats at 17 mg; assay type: functional
How it was run: as §7

[35] = molecular target: T1, Estrogen receptor (Mus musculus); assay: Inhibitory activity in mouse uterine weight test at 3.3 ug; assay type: functional
How it was run: as §2

Rattus norvegicus [36] = organism: Rattus norvegicus; assay: Percent change in body weight DMBA-induced hormone-dependent mammary carcinoma tumors in ovariectomised rats after 7 days; assay type: functional
How it was run: as §3

Rattus norvegicus [37] = organism: Rattus norvegicus; assay: Complete remission of DMBA-induced hormone-dependent mammary carcinoma tumors in rats at 34 mg; assay type: functional
How it was run: as §7

[38] = molecular target: T1, Estrogen receptor (Mus musculus); assay: Inhibitory activity in mouse uterine weight test at 0.1 ug; assay type: functional
How it was run: as §2

Rattus norvegicus [39] = organism: Rattus norvegicus; assay: Percent change in DMBA-induced hormone-dependent mammary carcinoma tumor area at 8.5 mg after 28 days; assay type: functional
How it was run: as §6

Rattus norvegicus [40] = organism: Rattus norvegicus; assay: Percent change in DMBA-induced hormone-dependent mammary carcinoma tumor area at 17 mg after 28 days; assay type: functional
How it was run: as §6

[41] = molecular target: T1, Estrogen receptor (Mus musculus); assay: Antiestrogenic activity in uterotrophic test in mice at 1000 ug; assay type: functional
How it was run: as §5

Rattus norvegicus [42] = organism: Rattus norvegicus; assay: Percent unchanged tumor size of DMBA-induced hormone-dependent mammary carcinoma tumors in rats at 17 mg; assay type: functional
[43] = molecular target: T1, Estrogen receptor (Mus musculus); assay: Inhibitory activity in mouse uterine weight test at 100 ug; assay type: functional
How it was run: as §2

Rattus norvegicus [44] = organism: Rattus norvegicus; assay: Progression of DMBA-induced hormone-dependent mammary carcinoma tumors in ovariectomised rats; assay type: functional
How it was run: as §3

Rattus norvegicus [45] = organism: Rattus norvegicus; assay: Final number of DMBA-induced hormone-dependent mammary carcinoma tumors in rats at 17 mg; assay type: functional
How it was run: as §8

Rattus norvegicus [46] = organism: Rattus norvegicus; assay: Progression of DMBA-induced hormone-dependent mammary carcinoma tumors in rats at 34 mg; assay type: functional

Ka [1]: 2.3e+07 M⁻¹
Effect [2]: 30.8
inhibition [3]: 1%
Effect [5]: 12.6
Effect [6]: 33.9
Effect [7]: 11.2
Effect [14]: 35.2
Effect [18]: 25.9
Effect [19]: 10.5
Effect [25]: 16.5
Effect [26]: 10.5
inhibition [35]: 16%
inhibition [38]: 3%
Effect [41]: 38.1
inhibition [43]: 45%
SMILES: CCCCC(c1cccc(O)c1)C(CCCC)c1cccc(O)c1 (centres undefined)
Tumors (Rattus norvegicus [4]): 3%
No. of tumors (Rattus norvegicus [8]): 8
Change (Rattus norvegicus [9]): -96%
Tumors (Rattus norvegicus [10]): 27%
Tumors (Rattus norvegicus [11]): 9%
Tumors (Rattus norvegicus [12]): 2%
Tumors (Rattus norvegicus [13]): 65%
No. of tumors (Rattus norvegicus [15]): 30
Tumors (Rattus norvegicus [16]): 9%
No. of tumors (Rattus norvegicus [17]): 21
Change (Rattus norvegicus [20]): 260%
Tumors (Rattus norvegicus [21]): 6%
No. of tumors (Rattus norvegicus [22]): 27
No. of tumors (Rattus norvegicus [23]): 37
No. of tumors (Rattus norvegicus [24]): 22
Tumors (Rattus norvegicus [27]): 24%
Tumors (Rattus norvegicus [28]): 55%
Change (Rattus norvegicus [29]): 1.5%
Change (Rattus norvegicus [30]): 1.7%
Tumors (Rattus norvegicus [31]): 74%
Change (Rattus norvegicus [32]): 0.3%
Tumors (Rattus norvegicus [33]): 23%
Tumors (Rattus norvegicus [34]): 3%
Change (Rattus norvegicus [36]): 3.6%
Tumors (Rattus norvegicus [37]): 6%
Change (Rattus norvegicus [39]): 534%
Change (Rattus norvegicus [40]): 389%
Tumors (Rattus norvegicus [42]): 36%
Tumors (Rattus norvegicus [44]): 0%
No. of tumors (Rattus norvegicus [45]): 45
Tumors (Rattus norvegicus [46]): 58%

Ka [1]: 3.3e+06 M⁻¹
inhibition [3]: 14%
Effect [6]: 39.5
Effect [18]: 34.2
Effect [19]: 10.5
inhibition [38]: 5%
Effect [41]: 34.6
inhibition [43]: 15%
SMILES: CCCCCC(c1cccc(O)c1)C(CCCCC)c1cccc(O)c1 (centres undefined)
